Reference: ChEMBL document CHEMBL1147939, “Synthesis and biological evaluation of new 3-substituted indole derivatives as potential anti-inflammatory and analgesic agents” (2007)

Experiments:
Type in all cases: functional
Mus musculus [1] = assay: Antiinflammatory activity in Swiss mouse assessed as inhibition of carrageenan-induced hind paw oedema at 70 mg/kg, po after 4 hrs
Outline: (§1)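 Swiss mice (20–30 g), six per group; oral dosing, test agents in distilled water, reference in 5% sodium bicarbonate, saline controls. Oedema induced by subplantar injection of 50 µL 1% carrageenan in saline into right hind paw. Paw size measured before and 4 h after carrageenan. % oedema inhibition calculated versus saline control group's % oedema formation. Mean ± SE; one-way ANOVA, Duncan's test.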

Mus musculus [2] = assay: Antinociceptive activity in Swiss mouse assessed as inhibition of acetic-acid induced writhing at 70 mg/kg, po after 30 mins by Koster test
Outline: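 Koster writhing test in Swiss mice (20–30 g), six per group. Oral dosing, test agents in distilled water, reference in 5% sodium bicarbonate. After 60 min, 0.6% acetic acid given ip (0.2 mL/mouse). Writhes counted over 30 min. % change versus saline control group. Mean ± SE; one-way ANOVA, Duncan's test.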

Mus musculus [3] = assay: Effect on thermal pain in Swiss mouse at 70 mg/kg, po after 1 hr by hot plate test
Outline: (§2)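 Hot-plate at 52 °C, 60 s cut-off, Swiss mice, six per group. Latency to paw licking or jumping recorded before and 1 h after oral dosing (test agents in distilled water, reference in 5% sodium bicarbonate). % change from basal latency. Mean ± SE; one-way ANOVA, Duncan's test.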

Mus musculus [4] = assay: Antiinflammatory activity in Swiss mouse assessed as inhibition of carrageenan-induced hind paw oedema at 70 mg/kg, po after 4 hrs relative to indomethacin
Outline: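 Carrageenan paw oedema in Swiss mice, six per group, 70 mg/kg orally in distilled water; 50 µL 1% carrageenan subplantar, paw measured at 0 and 4 h. Potency expressed as ratio of the compound's percentage change to that of the indomethacin group (35 mg/kg in 5% sodium bicarbonate).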

Mus musculus [5] = assay: Antinociceptive activity in Swiss mouse assessed as inhibition of acetic-acid induced writhing at 70 mg/kg, po after 30 mins by Koster test relative to indomethacin
Outline: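 Acetic acid writhing in Swiss mice, six per group: 70 mg/kg orally in distilled water, 0.6% acetic acid ip 60 min later, writhes counted over 30 min. Potency is the ratio of % change to that of the indomethacin group (35 mg/kg).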

Mus musculus [6] = assay: Effect on thermal pain in Swiss mouse at 70 mg/kg, po after 1 hr by hot plate test relative to indomethacin; set-up: unit not given here
Outline: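 Hot-plate at 52 °C (60 s cut-off), Swiss mice, six per group. Latency to licking or jumping measured before and 1 h after 70 mg/kg orally. Potency is the ratio of % change from basal to that of the indomethacin group (35 mg/kg).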

Mus musculus [7] = assay: Antiinflammatory activity in Swiss mouse assessed as inhibition of carrageenan-induced hind paw oedema at 35 mg/kg, po after 4 hrs; outline: as §1
Mus musculus [8] = assay: Antinociceptive activity in Swiss mouse assessed as inhibition of acetic-acid induced writhing at 35 mg/kg, […] by Koster test; set-up: scale not given: the % may be the effect or the level left; conditions: route oral
Mus musculus [9] = assay: Effect on thermal pain in Swiss mouse at 35 mg/kg, po after 1 hr by hot plate test; outline: as §2

With CCOC(=O)C1=NN(c2ccccc2)/C(=C(\C#N)C(=O)c2c[nH]c3ccccc23)S1 the inhibition in vivo at 70 mg/kg (Mus musculus [1]) was -5.5%, the “percent change in writhing count versus control” value (“percent change” below) (Mus musculus [2]) was -61.7% and the Activity (Mus musculus [3]) was 9.6%. The Activity (Mus musculus [4]) was 0.2 ratio (fold of indomethacin), the Activity (Mus musculus [5]) was 0.76 ratio to indomethacin and the Activity (Mus musculus [6]) was 0.4.
With COc1ccc2c(c1)c(CC(=O)O)c(C)n2C(=O)c1ccc(Cl)cc1 [INDOMETHACIN] the inhibition in vivo at 35 mg/kg (Mus musculus [7]) was -29.9%, the Activity (Mus musculus [8]) was -80.7% and the Activity (Mus musculus [9]) was 22.6%.
In the case of CC(=O)C1=NN(c2ccc(C)cc2)/C(=C(\C#N)C(=O)c2c[nH]c3ccccc23)S1, the inhibition in vivo at 70 mg/kg (Mus musculus [1]) is reported as -32.7%, the “percent change” value (Mus musculus [2]) is reported as -57.8% and the Activity (Mus musculus [3]) is reported as 21%. The Activity (Mus musculus [4]) was 1.1 ratio (fold of indomethacin), the Activity (Mus musculus [5]) was 0.7 ratio to indomethacin and the Activity (Mus musculus [6]) was 0.9.
In the case of N#C/C(C(=O)c1c[nH]c2ccccc12)=C1/SC(c2ccccc2)=NN1c1ccccc1, the inhibition in vivo at 70 mg/kg (Mus musculus [1]) is reported as -31%, the “percent change” value (Mus musculus [2]) is reported as -35.3% and the Activity (Mus musculus [3]) is reported as 27.3%. The Activity (Mus musculus [4]) was 0.9 ratio (fold of indomethacin), the Activity (Mus musculus [5]) was 0.4 ratio to indomethacin and the Activity (Mus musculus [6]) was 1.2.
With CC(=O)C1=NN(c2ccc(Cl)cc2)/C(=C(\C#N)C(=O)c2c[nH]c3ccccc23)S1 the inhibition in vivo at 70 mg/kg (Mus musculus [1]) was -15%, the “percent change” value (Mus musculus [2]) was -45.7% and the Activity (Mus musculus [3]) was 69.6%. The Activity (Mus musculus [4]) was 0.5 ratio (fold of indomethacin), the Activity (Mus musculus [5]) was 0.57 ratio to indomethacin and the Activity (Mus musculus [6]) was 3.1.
For CC(=O)c1sc(Nc2ccccc2)c(C#N)c1-c1c[nH]c2ccccc12, the inhibition in vivo at 70 mg/kg (Mus musculus [1]) was -44.4%, the “percent change” value (Mus musculus [2]) was -68.6% and the Activity (Mus musculus [3]) was 11.2%. For the same compound, the Activity (Mus musculus [4]) was 1.5 ratio (fold of indomethacin), the Activity (Mus musculus [5]) was 0.85 ratio to indomethacin and the Activity (Mus musculus [6]) was 0.5.
N#C/C(=N\Nc1nc2ccccc2[nH]1)C(=O)c1c[nH]c2ccccc12 was tested, and the inhibition in vivo at 70 mg/kg (Mus musculus [1]) was -25.5%, the “percent change” value (Mus musculus [2]) was -63.2% and the Activity (Mus musculus [3]) was 8.6%. For the same compound, the Activity (Mus musculus [4]) was 0.9 ratio (fold of indomethacin), the Activity (Mus musculus [5]) was 0.78 ratio to indomethacin and the Activity (Mus musculus [6]) was 0.4.
With CC(=O)C1=NN(c2ccccc2)/C(=C(\C#N)C(=O)c2c[nH]c3ccccc23)S1 the inhibition in vivo at 70 mg/kg (Mus musculus [1]) was -21.9%, the “percent change” value (Mus musculus [2]) was -71.6% and the Activity (Mus musculus [3]) was 2.4%. The Activity (Mus musculus [4]) was 0.6 ratio (fold of indomethacin), the Activity (Mus musculus [5]) was 0.88 ratio to indomethacin and the Activity (Mus musculus [6]) was 0.1.
With N#C/C(C(=O)c1c[nH]c2ccccc12)=C(\S)Nc1ccccc1 the inhibition in vivo at 70 mg/kg (Mus musculus [1]) was -28%, the “percent change” value (Mus musculus [2]) was -64.1% and the Activity (Mus musculus [3]) was 24.2%. For the same compound, the Activity (Mus musculus [4]) was 0.9 ratio (fold of indomethacin), the Activity (Mus musculus [5]) was 0.79 ratio to indomethacin and the Activity (Mus musculus [6]) was 1.1.
N#C/C(C(=O)c1c[nH]c2ccccc12)=C1/SCC(=O)N1c1ccccc1 was tested, and the inhibition in vivo at 70 mg/kg (Mus musculus [1]) was -7.7%, the “percent change” value (Mus musculus [2]) was -60.9% and the Activity (Mus musculus [3]) was 76.5%. For the same compound, the Activity (Mus musculus [4]) was 0.3 ratio (fold of indomethacin), the Activity (Mus musculus [5]) was 0.75 ratio to indomethacin and the Activity (Mus musculus [6]) was 3.4.
In the case of N#C/C(=N\Nc1cc(-c2ccccc2)n[nH]1)C(=O)c1c[nH]c2ccccc12, the inhibition in vivo at 70 mg/kg (Mus musculus [1]) is reported as -13.1%, the “percent change” value (Mus musculus [2]) is reported as -62.5% and the Activity (Mus musculus [3]) is reported as 28.3%. For the same compound, the Activity (Mus musculus [4]) was 0.4 ratio (fold of indomethacin), the Activity (Mus musculus [5]) was 0.77 ratio to indomethacin and the Activity (Mus musculus [6]) was 1.3.
In the case of CCOC(=O)C1=NN(c2ccc(Cl)cc2)/C(=C(\C#N)C(=O)c2c[nH]c3ccccc23)S1, the inhibition in vivo at 70 mg/kg (Mus musculus [1]) is reported as -19.1%, the “percent change” value (Mus musculus [2]) is reported as -76% and the Activity (Mus musculus [3]) is reported as 9.9%. The Activity (Mus musculus [4]) was 0.6 ratio (fold of indomethacin), the Activity (Mus musculus [5]) was 0.9 ratio to indomethacin and the Activity (Mus musculus [6]) was 0.4.
For CCOC(=O)C1=NN(c2ccc(C)cc2)/C(=C(\C#N)C(=O)c2c[nH]c3ccccc23)S1, the inhibition in vivo at 70 mg/kg (Mus musculus [1]) was -11.5%, the “percent change” value (Mus musculus [2]) was -77.5% and the Activity (Mus musculus [3]) was 11.4%. The Activity (Mus musculus [4]) was 0.4 ratio (fold of indomethacin), the Activity (Mus musculus [5]) was 0.96 ratio to indomethacin and the Activity (Mus musculus [6]) was 0.5.
